Assay results published in ChEMBL document CHEMBL1124809, “Synthesis and biological evaluation of analogues of Pro-Leu-Gly-NH2 modified at the leucyl residue” (J Med Chem, 1990).
The source made the active and inactive calls. The calls are words filed in the database; no cut-off is given here. Where a SMILES comes first, the peptide text is derived from it. [ ]: non-standard residue; d: D form. Phe(4-NO2) = N[C@@H](Cc1ccc([N+](=O)[O-])cc1)C(=O)O; Phg = N[C@H](C(=O)O)c1ccccc1; Nle = CCCC[C@H](N)C(=O)O; Nva = CCC[C@H](N)C(=O)O; Abu = CC[C@H](N)C(=O)O

What was measured:
[1] = target: D(2) dopamine receptor (Bos taurus) (UniProt P20288); assay: Ability to enhance the binding of [3H]ADTN to dopamine receptor D2 isolated from bovine striatal membranes; inactive
Chain of D(2) dopamine receptor (Bos taurus) (P20288 whole entry): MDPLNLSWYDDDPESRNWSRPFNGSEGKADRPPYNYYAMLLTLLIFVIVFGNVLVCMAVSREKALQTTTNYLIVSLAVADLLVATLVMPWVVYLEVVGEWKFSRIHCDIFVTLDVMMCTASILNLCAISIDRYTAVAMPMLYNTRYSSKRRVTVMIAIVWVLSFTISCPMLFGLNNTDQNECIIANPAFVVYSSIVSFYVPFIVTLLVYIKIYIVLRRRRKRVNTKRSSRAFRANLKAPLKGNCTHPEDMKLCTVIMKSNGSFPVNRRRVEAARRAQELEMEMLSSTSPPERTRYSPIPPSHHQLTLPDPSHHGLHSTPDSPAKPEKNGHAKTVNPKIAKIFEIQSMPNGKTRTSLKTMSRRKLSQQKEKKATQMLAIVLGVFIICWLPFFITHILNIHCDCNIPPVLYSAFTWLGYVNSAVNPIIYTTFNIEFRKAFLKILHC
In short: (§1)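 Membranes from freshly dissected bovine caudate, homogenized in 50 mM Tris-HCl/1 mM EDTA pH 7.4, centrifuged twice at 27000g. Resuspended in Tris-HCl with ascorbate, MnCl2, DTT, PMSF, soybean trypsin inhibitor and bacitracin. 0.2–0.3 mg protein incubated with 8 nM [3H]ADTN ± peptide (10⁻¹²–10⁻⁴ M) for 10 min at 37 °C in triplicate. GF/B filtration, scintillation counting, % increase in specific binding over control.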

[2] = target: D(2) dopamine receptor (Bos taurus) (UniProt P20288); assay: Ability to enhance the binding of [3H]-ADTN to Dopamine receptor D2 isolated from bovine caudate membranes at 1 uM concentration; in short: as §1
[3] = target: D(2) dopamine receptor (Bos taurus) (UniProt P20288); assay: Ability to stimulate the binding of [3H]ADTN to Dopamine receptor D2 isolated from bovine striatal membranes at 1 uM concentration; in short: as §1
[4] = target: D(2) dopamine receptor (Bos taurus) (UniProt P20288); assay: Ability to enhance the binding of [3H]ADTN to Dopamine receptor D2 isolated from bovine striatal membranes; maximum effect at 0.1 uM; in short: as §1

SMILES	Activity [1]	also measured
NC(=O)CNC(=O)[C@H](CCc1ccccc1)NC(=O)[C@@H]1CCCN1	inactive	
NC(=O)CNC(=O)[C@H](CCc1ccccc1)NC(=O)[C@H]1CCCN1	inactive	
CC[C@H](C)[C@H](NC(=O)[C@@H]1CCCN1)C(=O)NCC(N)=O (H-Pro-Ile-Gly-NH2)	inactive	
CC(C)C[C@H](NC(=O)[C@@H]1CCCN1)C(=O)NCC(N)=O (H-Pro-Leu-Gly-NH2)		Stimulation [2]: 27%
NC(=O)CNC(=O)[C@H](Cc1ccccc1)NC(=O)[C@@H]1CCCN1 (H-Pro-Phe-Gly-NH2)		Stimulation [3]: 31%
CCCC[C@H](NC(=O)[C@@H]1CCCN1)C(=O)NCC(N)=O (H-Pro-[Nle]-Gly-NH2)		Activity [4]: Active
CCC[C@H](NC(=O)[C@@H]1CCCN1)C(=O)NCC(N)=O (H-Pro-[Nva]-Gly-NH2)	inactive	

Continued, in another order:

Activity [1]	SMILES	also measured
inactive	COc1ccc(C[C@H](NC(=O)[C@@H]2CCCN2)C(=O)NCC(N)=O)cc1 (H-Pro-Tyr(Me)-Gly-NH2)	
inactive	CC[C@H](NC(=O)[C@@H]1CCCN1)C(=O)NCC(N)=O (H-Pro-[Abu]-Gly-NH2)	
inactive	NC(=O)CNC(=O)[C@H](Cc1ccc([N+](=O)[O-])cc1)NC(=O)[C@@H]1CCCN1 (H-Pro-[Phe(4-NO2)]-Gly-NH2)	
inactive	NC(=O)CNC(=O)[C@@H](NC(=O)[C@@H]1CCCN1)c1ccccc1 (H-Pro-[Phg]-Gly-NH2)	
